m5-HT2A agonist: agonists of mouse serotonin 5-HT2A receptor (HTR2A). AID 624169. CHO-K1 mHTR2A beta-arrestin complementation, luminescence; percent of 30 µM serotonin response. P35363. activation, % at 7.6 µM. 0.66% of 360,000 active;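 active = activation above a run cutoff, the mean activation of all tested compounds plus 3 SD, cut at about 14% in these data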
M1 ag: agonists of human M1 muscarinic receptor | P11229 | CHO-K1 hM1, Fluo-8 calcium fluorescence, agonist mode; 0% DMSO, 100% acetylcholine EC100 | activation, % at 3 µM | 0.33% of 360,000 active | AID 588814;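 active = activation above the run's mean compound activation plus 3 SD, cut at about 16% in these data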;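 note: peak over basal fluorescence ratio within a 140 s kinetic read after compound addition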
Target sequence (P11229 whole entry, looked up): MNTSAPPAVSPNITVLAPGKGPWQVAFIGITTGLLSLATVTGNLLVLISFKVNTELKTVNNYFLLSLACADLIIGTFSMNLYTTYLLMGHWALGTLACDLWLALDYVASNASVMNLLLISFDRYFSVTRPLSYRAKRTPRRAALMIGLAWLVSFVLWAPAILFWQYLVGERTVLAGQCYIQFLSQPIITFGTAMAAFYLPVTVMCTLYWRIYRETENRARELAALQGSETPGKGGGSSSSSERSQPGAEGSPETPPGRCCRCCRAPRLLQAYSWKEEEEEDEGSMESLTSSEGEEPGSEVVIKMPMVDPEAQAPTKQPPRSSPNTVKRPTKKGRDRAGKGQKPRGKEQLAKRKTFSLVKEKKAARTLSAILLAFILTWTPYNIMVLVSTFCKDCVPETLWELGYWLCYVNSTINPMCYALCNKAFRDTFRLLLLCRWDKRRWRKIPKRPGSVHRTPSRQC
M1 antag: blocks human M1 muscarinic receptor; 1.3% of 360,000 active; inhibition, % at 3 µM; AID 588852; CHO-K1 hM1, Fluo-8 calcium fluorescence, ACh EC80 antagonist; P11229;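 active = percent inhibition above its own plate's cutoff, namely the mean of that plate's compound wells plus 3 SD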;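 note: peak over basal fluorescence ratio during 140 s after agonist addition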
TAAR1 antag: antagonists of human TAAR1; CHO RD-HGA16 TAAR1, Fluo-8 calcium fluorescence, antagonist; inhibition, % at 3 µM; 1.5% of 360,000 active; AID 624466;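 active = inhibition above a per-plate cutoff, the mean inhibition of test compounds on that plate plus 3 SD, cut at about 49% in these data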
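Test system – hTAAR1-expressing CHO RD-HGA16 cells, Gα16-coupled · Also added – β-PEA at EC80 concentration, post-compound challenge · Compound – 3 µM, single point · Incubation – dye loading 75 min at 37 °C, then 30 min room temperature · Measured by – Fluo-8 intracellular calcium dye fluorescence, real-time kinetic reads · Benchmarks – vehicle and agonist controls · Replicates – singlicate, one well per test compound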
TAAR1 agonist: agonists of human TAAR1; CHO RD-HGA16 TAAR1, Fluo-8 calcium fluorescence; vehicle wells 0%, saturating PEA agonist 100%; activation, % at 3 µM; 0.99% of 360,000 active; AID 624467;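 active = activation above the mean activation of all test compounds in the run plus 3 SD, cut at about 38% in these data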
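System: CHO-derived RD-HGA16 cells with stable Gα16 and human TAAR1 / Times: 17-24 h plating, Fluo-8 75 min 37 °C, 30 min RT / Technique: calcium-sensitive Fluo-8 signal, excitation 470-495, emission 515-575 nm / Measure: % activation relative to PEA EC100 response / Benchmarks: DMSO and PEA EC100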
CHRM1 PAM: positive allosteric modulators of human M1 muscarinic receptor; CHO-K1 hM1, Fluo-8 calcium fluorescence, ACh EC20; 0% = ACh EC20, 100% = maximal ACh; activation, % at 3 µM; 0.088% of 360,000 active; AID 588819; in the data active = activation above about 19%, passing the limit was not always enough
nonsel antag count: counter-screen for TAAR1 antagonists: nonselective antagonists | shares compounds with TAAR1 antag | counterscreen cell line, calcium fluorescence, antagonist mode | inhibition, % at 3 µM | 77% of 2,400 active; in the data active = inhibition above about 22%;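 note: CHO-Ga16 host cells stimulated with ATP at an EC80 level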
TAAR1 antag conf: confirmation of human TAAR1 antagonists. 40% of 2,400 active. TAAR1-expressing cells, fluorescence antagonist read-out. shares compounds with TAAR1 antag. inhibition, % at 3 µM; in the data active = inhibition above about 49%;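 note: CHO-Ga16 host cells challenged with agonist PEA near its EC80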
Ga16 nonsel ag: counter-screen for TAAR1 antagonists: nonselective Ga16 agonists; activation, % at 3 µM; shares compounds with TAAR1 antag; 18% of 2,400 active; AID 651953; Ga16-expressing cells, calcium fluorescence, agonist counterscreen; in the data active = activation above about 12%
TAAR1 ag count: TAAR1 agonism, antagonist counter-screen; shares compounds with TAAR1 antag; hTAAR1 cell line, fluorescence activation, agonist mode; activation, % at 3 µM; 2% of 2,400 active; AID 651955; in the data active = activation above about 37%;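 note: CHO cells stably expressing TAAR1 with calcium dye readout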
A number is an active result; . = inactive; / = no result shown. Sampled rows, rich in hits. Any-hit rate of the full collection: about 3.9%.

SMILES | m5-HT2A agonist | M1 ag | M1 antag | TAAR1 antag | TAAR1 agonist | CHRM1 PAM | nonsel antag count | TAAR1 antag conf | Ga16 nonsel ag | TAAR1 ag count
O=C1N(c2ccccc2)C[C@@H]2C[C@@H](c3cc4ccccc4o3)N3CCC[C@@]123 | . | . | . | . | . | . | / | / | / | /
CCc1ccc(OCC(=O)Nc2nnc(C3CCCC3)s2)cc1 | . | . | . | . | . | . | / | / | / | /
COc1cccc(NC(=O)CCS(=O)(=O)c2cccs2)c1 | . | . | . | . | . | . | / | / | / | /
Cc1sc2ncnc(N3CCC(C(=O)NNC(=O)COc4ccccc4F)CC3)c2c1C | . | . | . | 65.2 | . | . | 31.4 | . | . | .
Cc1ccccc1C(=O)Oc1ccc2ccc(O)cc2c1 | . | . | . | . | . | . | / | / | / | /
COc1ccc(NC(=O)C2CCCN(S(=O)(=O)c3cccc4cccnc34)C2)c(OC)c1 (configuration not stated) | . | . | . | 65 | . | . | 23 | . | . | .
O=C(Cc1n[nH]c(=O)c2ccccc12)OCC(=O)N(Cc1ccccc1)Cc1ccccc1 | . | . | . | 57.3 | . | . | . | . | . | .
COc1ccc(-c2cc(C(=O)N(C)CC(=O)Nc3ccccc3Br)c3ccccc3n2)cc1OC | . | . | . | 65.3 | . | . | 28.9 | 50.9 | . | .
CC(C)(C)[C@@H]1COC(=O)[C@H](Cc2ccc(F)cc2)C/C=C\C[C@H](CC(=O)N(CCO)Cc2ccccc2)C(=O)N1 | . | . | . | 49.9 | . | . | . | . | . | .
OCC1(Cc2ccccc2)CCN(Cc2ccc(C(F)(F)F)cc2)CC1 | . | . | . | . | . | . | / | / | / | /
Cc1ccc(C(=O)OCC(=O)Nc2nc(-c3ccccc3)cs2)cc1NC(=O)c1ccco1 | . | . | . | 83 | . | . | 37 | 54 | . | .
COC(=O)C1=C(C)N(Cc2ccc(C(F)(F)F)cc2)C(=NCc2ccccc2)NC1c1ccc(C(F)(F)F)cc1 (configuration not stated) | / | / | / | 54.9 | . | / | 40.7 | . | 21.0 | 43.6
Cc1noc(C)c1-c1ccc(C(=O)Nc2cccc(NS(C)(=O)=O)c2)c2occc12 | . | . | . | 59.6 | . | . | 33.4 | . | . | .
COC(=O)[C@@H]1C[C@@]2(O)[C@H](O)[C@H](O)[C@H](O)C[C@H]2N1CC1CC1 | . | . | . | . | . | . | / | / | / | /
CCN(CC(=O)Nc1c(F)cccc1F)C(=O)C1CCN(c2ncnc3sc(C)c(C)c23)CC1 | . | . | . | 57.5 | . | . | 22.5 | . | . | .
CC1(c2nnc(-c3ccc(F)cc3)o2)CC(c2c(Cl)cccc2Cl)=NO1 (configuration not stated) | . | . | . | . | . | . | / | / | / | /
COC(=O)C1=C(C)N(Cc2ccc(C(F)(F)F)cc2)C(=NCc2ccccc2)NC1c1cccc(Cl)c1 (configuration not stated) | / | / | / | 59.8 | . | / | 38.7 | . | 13.4 | .
O=C(Nc1nc2ccccc2n1CCN1CCOCC1)c1cn(-c2ccccc2)nc1-c1ccccc1 | . | . | . | 54.1 | . | . | 31.1 | 50.3 | 15.7 | .
Cc1cc(CNC(=O)c2cc(-c3ccccc3)nc3ccccc23)nn1C | . | . | . | 52 | . | . | 24 | . | . | .
CC(C)Oc1ccc(C(=O)OCC(=O)c2ccc[nH]2)cc1 | . | . | . | . | . | . | / | / | / | /
Cc1cccc2sc(NNC(=O)c3cc(-c4cccs4)nc4ccccc34)nc12 | . | . | . | 68 | . | . | 51 | 54 | 15 | .
COc1ccccc1NC(=O)c1ccc(NC(=O)COC(=O)c2ccc(O)cc2)cc1 | . | . | . | 65 | . | . | 25 | . | . | .
CCc1cc(C(=O)N2CCN(c3ncccn3)CC2)sc1C | . | . | . | . | . | . | / | / | / | /
CCCCSCc1nc2nc(Cl)c(Cl)nc2[nH]1 | . | . | . | . | . | . | / | / | / | /
COc1ccc2[nH]c(CN3CCC(CO)(CCOc4ccccc4)CC3)c(C)c2c1 | . | . | . | . | . | . | / | / | / | /
SMILES | m5-HT2A agonist | M1 ag | M1 antag | TAAR1 antag | TAAR1 agonist | CHRM1 PAM | nonsel antag count | TAAR1 antag conf | Ga16 nonsel ag | TAAR1 ag count
CCCCN(C(=O)c1cc(S(=O)(=O)N2CCCCCC2)ccc1OC)c1ccccc1 | . | . | . | . | . | . | / | / | / | /
O=C(O)CCCC[n+]1ccccc1 | / | / | / | . | . | / | / | / | / | /
COc1ccc(CC(=O)Nc2ccc(S(=O)(=O)Nc3ncccn3)cc2)cc1 | . | . | . | . | . | . | / | / | / | /
COC(=O)C1=C(C)N(Cc2cccc(C(F)(F)F)c2)C(=NCc2ccc3c(c2)OCO3)NC1c1ccc(Cl)cc1 (configuration not stated) | / | / | / | 55.9 | . | / | 36.6 | . | 18.9 | 52.4
Cc1ccc(OCC(=O)NNC(=O)c2ccc(NC(=O)C3CC3)cc2)c(C)c1 | . | . | . | . | . | . | / | / | / | /
COc1ccc(-c2cc(C(=O)Nc3cccc(S(=O)(=O)NCc4ccco4)c3)c3ccccc3n2)cc1OC | . | . | 41 | 75 | . | . | 37 | 57 | . | .
CC(C)S(=O)(=O)c1ccc(C(=O)Nc2ccc(F)cc2F)cn1 | . | . | . | . | . | . | / | / | / | /
COc1ccc(N2CCN(C(=O)c3cc4c(s3)-c3ccccc3S(=O)(=O)C4)CC2)cc1 | . | . | . | 52 | . | . | 30 | . | . | .
CCc1cccc(NC(=O)Nc2cccs2)c1 | . | . | . | . | . | . | / | / | / | /
O=C(COC(=O)c1cccc(S(=O)(=O)NCc2ccccc2)c1)c1ccc2c(c1)OCCO2 | . | . | . | 62.7 | . | . | 34.5 | 48.6 | . | .
O=C1NC(=O)C(c2ccccc2)(c2ccccn2)N1 (configuration not stated) | . | . | . | . | . | . | / | / | / | /
COc1ccc(CCC(=O)NCCS(=O)(=O)N2CCN(c3ccc(OC)cc3)CC2)cc1 | . | . | . | 62.2 | . | . | 28.9 | 54.0 | 15.3 | .
CCCS(=O)(=O)NC(=O)C1(C)CCCN(C(=O)c2ccccc2Br)C1 (configuration not stated) | . | . | . | . | . | . | / | / | / | /
COc1ccccc1N1CCN(C(=O)c2cccc(C(=O)N3CCN(c4ccccc4OC)CC3)c2)CC1 | . | . | . | 54 | . | . | 27 | 49 | . | .

From PubChem BioAssay
